The source of these data is PMC5634022 (Journal of Insect Science, 2014).

SMILES strings stand for the structures.

This experiment concerns CarE (carboxylesterase, EC3.1.1.1), final purified. The experiment can be described thus: esterase activity, Fast Blue B, Lineweaver-Burk. The experiment is classed as biochemical, Dendrolimus superans. The following applies: read-out: K m (mol/liter); 35°C; kcat unit printed as s. In a few lines:
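Carboxylesterase from sixth-instar larval tissue homogenate, purified at 4°C by ammonium sulfate precipitation, Sephadex G-25, DEAE-52 and hydroxyapatite chromatography. Enzyme incubated 10 min at 35°C with α- or β-naphthyl acetate at five concentrations (0.1875–3.0 × 10^-4 mol/liter). Stopped with SDS/Fast Blue B; read at 600 nm. Km and Vmax from Lineweaver–Burk plots. Kcat from SDS-PAGE molecular weight and Vmax.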

Regarding `CC(=O)Oc1ccc2ccccc2c1` [β-NA], the Km came to 0.000162 mol/L.
